# The list is not random: actives were taken first. Their share in the collection is about 2.6%.
# Lipid droplet: hepatic lipid droplet formation modulation. AML12 mouse hepatocytes, oleate lipid droplets, BODIPY imaging. inhibition, % at 6.5 µM. 240,000 compounds, 0.4% hits. AID 1656;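 active means lipid droplet intensity inhibited by at least 50%, with more than 500 cells counted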
#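 System: AML12 hepatocytes (mouse). Probe or stimulus: oleic acid at 100 µM to induce lipid droplet formation. Times: overnight treatment with compound plus oleate. Detection: Image-based BODIPY and DAPI two-channel analysis. Evaluation: percent inhibition of filter-corrected integrated lipid droplet intensity per well.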
# MEKK3 PB1 HTS: MEKK3-MEK5 PB1 interaction, increase or decrease. binding response (% of control), % at 10 µM. bead-based flow cytometry, Alexa488-MEK5 binding to MEKK3; actives lie on both sides; 0 = blocked by unlabeled MEK5, 100 = vehicle. Q99759. 290,000 compounds, 1.4% hits;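 active means binding response more than 3 SD above or below the average of its plate-row segment, actives on both sides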;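 further: Alexa488 bead fluorescence after subtracting the streptavidin-only scavenger bead signal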
# MEKK2wt PB1 HTS: raises or lowers MEK5 binding to wildtype human MEKK2 PB1 domain; Q9Y2U5; bead flow cytometry, Alexa488-MEK5 binding to MEKK2 WT; actives lie on both sides; binding response (% of control), % at 10 µM; 290,000 compounds, 1.1% hits; AID 1531; in the data active means binding response below about 67% or above about 130%
# MEKK2 mut-MEK5: signal of MEK5 binding to mutant human MEKK2 PB1 domain; bead flow cytometry, Alexa488-MEK5 binding to MEKK2 mutant; 290,000 compounds, 0.35% hits; percent response, % at 10 µM; in the data active means percent response above about 24%, passing the limit was not always enough
# MEKK2wt confirm: raises or lowers MEK5 binding to wildtype human MEKK2, retest; bead flow cytometry, Alexa488-MEK5 binding to MEKK2 WT; actives lie on both sides; 5,900 compounds, 2.4% hits; AID 1892; shares compounds with MEKK3 PB1 HTS; binding response (% of control), % at 10 µM; in the data active means binding response below about 16% or above about 210%; inactive means in between
# MEKK2mut-MEK5: signal of MEK5 binding to mutant human MEKK2, retest; 5,900 compounds, 2% hits; percent response, % at 10 µM; bead flow cytometry, Alexa488-MEK5 binding to MEKK2 mutant; shares compounds with MEKK3 PB1 HTS; AID 1893; in the data active means percent response mostly above about 71%, no sharp cut-off; inactive means mostly below about 38%;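 further: higher means compound restores mutant binding toward wildtype level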
# MEKK3-MEK5 inh: confirmation of inhibitors of MEK5 binding to human MEKK3; binding response (% of control), % at 10 µM; bead flow cytometry, Alexa488-MEK5 binding to MEKK3; active compounds read low; AID 1894; 5,900 compounds, 1.8% hits; shares compounds with MEKK3 PB1 HTS;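 active means binding response below 72% of control, or above a set upper limit, though filed actives all read lower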;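 further: 100% = DMSO only wells and 0% = binding blocked by excess unlabeled MEK5; lower values mean stronger disruption of MEK5 binding to MEKK3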
# An asterisk follows results filed as active; . = not tested or not shown; [ ] = dose if it differs, or a comment.
SMILES,Lipid droplet,MEKK3 PB1 HTS,MEKK2wt PB1 HTS,MEKK2 mut-MEK5,MEKK2wt confirm,MEKK2mut-MEK5,MEKK3-MEK5 inh
O=C(C[n+]1ccc(C(=O)NCCCO)cc1)c1cccc(Br)c1,-14,130*,122,21,105,0,100
Cc1ccc(NC(=O)c2cc(S(=O)(=O)NCCC3=CCCCC3)ccc2F)cc1,9,128*,109,0,98,-6,104
CCOc1ccccc1NC(=O)C1(S(=O)(=O)c2ccc(Cl)cc2)CC1,.,102,98,-1,.,.,.
CCCCCC(=O)NC(=S)Nc1ccc2oc(=O)ccc2c1,20,103,101,1,.,.,.
CC(C)CCN(C(=O)CNC(=O)c1ccco1)C(C(=O)NC1CCCCC1)c1cccnc1 (configuration not stated),-6,102,103,2,.,.,.
O=C(N/N=C/c1ccc(OCc2ccccc2)cc1)c1cc[n+](Cc2ccccc2)cc1,3,97,153*,21,160,26,109
CCC(=O)Nc1cccc(NC(=O)c2ccc(Br)cc2)c1,-2,135*,107,1,94,-12,92
CNC(=S)Nc1ccc(OC)c(OC)c1,-6,2.0*[inhibitor],3.0*[inhibitor],-21,100,3,104
CCc1ccc(-c2nc(CN3CCC(C(=O)N4CCN(c5ccccc5)CC4)CC3)c(C)o2)cc1,.,108,152*,7,116,8,105
O=C(c1cc(-c2ccc(Br)cc2)n[nH]1)N1CCN(C(=O)c2ccccc2Br)CC1,-24,103,105,6,.,.,.
CCOC(=O)CSc1ncc(-c2ccc([N+](=O)[O-])cc2)[nH]1,-2,134*,105,1,98,2,103
NNC(=O)c1nn(-c2ccc(Cl)cc2)ccc1=O,.,102,93,-5,.,.,.
CCCC(=O)NCCc1nc2ccccc2n1CCC,8,100,101,6,.,.,.
COc1ccc(N=C2NC(=O)/C(=C/c3ccc(O)c(OC)c3)S2)cc1,21,146*,107,-1,102,-1,99
CN(c1cccc(NC(=O)c2ccc(Cl)c(S(=O)(=O)N3CCOCC3)c2)c1)S(C)(=O)=O,-28,104,104,-1,.,.,.
O=C(c1ccc([N+](=O)[O-])cc1)N(C1=NCCCCS1)c1ccccc1,12,79*[inhibitor],76,-6,159,44,104
CCOC(=O)c1c(CSc2ccc(CC)cc2)oc2ccc(O)c(CN(C)C)c12,29,112,153*,36*,166,38,109
O=C(O)c1ccc(N2C(=O)c3cccc(Oc4ccc(Cl)cc4)c3C2=O)cc1,-2,106,105,2,.,.,.
S=C(Nc1ccc(Br)cc1)NC1CCCCC1,34,151*,116,1,108,6,107
CN(C)CCNC(=O)c1sc2nc(-c3ccccc3)cc(C(F)(F)F)c2c1N,-4,109,158*,14,139,18,100
COc1ccccc1CCNC(=O)CSc1ccc(-c2cccs2)nn1,6,61*[inhibitor],99,8,100,-1,105
CN(C)CCOc1ccc(/C(=C(/CCCl)c2ccccc2)c2ccccc2)cc1,.,110,176*,22,100,-8,100
CC1CC(C)CN(C(=O)COC(=O)c2cccc([N+](=O)[O-])c2)C1 (configuration not stated),-13,48*[inhibitor],50,-16,100,-4,106
O=C(Nc1ccc2nc(-c3cccs3)c(-c3cccs3)nc2c1)NC1CC1,8,68*[inhibitor],20*[inhibitor],-18,54,-20,95
COc1cccc(-c2nnc3sc(-c4ccccc4)nn23)c1,.,101,96,0,.,.,.

# Bioassay records (PubChem BioAssay)
